# Source: PubChem BioAssay
# In the library only some 2.3% were active in any assay of this set; here they are far more common.
# EWS-Fli block: EWS/Fli-driven NR0B1 reporter inhibitors, primary screen, A673 cells, NR0B1 luciferase, luminescence, MLPCN library | viability-normalised | inhibition, % at 12.6 µM | 350,000 compounds, 0.67% hits;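 active means mean inhibition of at least 50% after viability correction, with every replicate also passing that limit; inconclusive means mean reaches 50% but only one of two replicates passes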;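 further: firefly luciferase signal divided by Alamar Blue viability fluorescence both relative to DMSO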
# LGR2 inh: inhibitors of bursicon-induced LGR2 CRE-luciferase signal, primary screen, cell-based, HEK293, CRE-luciferase reporter, bursicon stimulation; AID 720647, 2013; bursicon-stimulated, 4 h; 380,000 compounds, 0.35% hits; inhibition, % at 9.99 µM; Drosophila bursicon receptor LGR2 (rickets);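 active means drop in luminescence signal, shown as inhibition above about 50% in the replicate tests, limit read from the data, passing the limit was not always enough; inconclusive means probably only some replicates passing the limit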;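 further: agonist challenge used bursicon conditioned medium at about half maximal strength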
# FN deposit inh: inhibitors of fibronectin matrix deposition, primary screen, AH1F cells, Alexa488-fibronectin fluorescence, plate reader | inhibition, % at 12.6 µM | AH1F fibroblasts, overnight | 350,000 compounds, 0.086% hits;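 active means mean inhibition across replicates of 30% or more, regardless of how many single replicates reach that level; inconclusive means mean under 30% yet at least half of replicates reach 30%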;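 further: positive control wells lacked labelled fibronectin entirely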
#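 Assay system: AH1F fibroblasts / Quantity: 10000 cells per well / Medium: DMEM plus 2% serum, read in PBS / Reagent: labelled fibronectin 24 nM / Dosing: single dose, pinned / Times: 1 h cell attachment, overnight exposure to compound and label / Signal: fluorescence, ex 485 nm, em 525 nm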
# TWEAK-Fn14 inh: inhibitors of TWEAK-Fn14 signaling, primary screen, luciferase reporter cells, uHTS; inhibition, % at 10 µM; 360,000 compounds, 2% hits; TWEAK-stimulated Fn14 reporter cells, luciferase luminescence, 8 h; in the data active means inhibition above about 50%
# TROY signal inh: inhibitors of TROY-driven NF-kB signaling, primary screen, Q293 LMP1-TROYcd cells, NF-kB luciferase, uHTS; Q293 LMP1-TROYcd NF-kB luciferase reporter, 4 h; inhibition, % at 10 µM; 360,000 compounds, 0.98% hits; AID 1347056, 2019;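 active means compounds whose plate-normalised and pattern-corrected inhibition of the luciferase reporter signal at the single screening dose is 50% or more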
# XiGFP reactiv: activators of inactive X chromosome reactivation, primary screen, imaging, XiGFP fibroblasts, GFP high-content imaging, set 2; XiGFP mouse fibroblasts, % GFP-positive cells imaging, 3 d; cells co-treated with 5-aza-dC sensitizer; scaled so ellipticine positive control = 100%; activation, % at 7.58 µM; 360,000 compounds, 0.055% hits; AID 743238, 2013;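 active means mean normalized replicate activation at least 10% and every replicate at or above 10%; inconclusive means only one of the two criteria met; inactive means mean below 10% and not all replicates reach 10%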;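 further: 0% = median of on-plate neutral control wells and 100% = ellipticine 6 µM median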
#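 Schedule: 3 d treatment, 15 min room-temperature fixation; system: 68-5-11 XiGFP fibroblast line; buffer or medium: DMEM plus 5-aza-dC sensitizer; control set: ellipticine 6 µM positive control; compound: one concentration, pinned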
# * marks the source's active call; other numbers are inactive results; ? = inconclusive; · = no result given.
SMILES,EWS-Fli block,LGR2 inh,FN deposit inh,TWEAK-Fn14 inh,TROY signal inh,XiGFP reactiv
Cc1ccccc1NC(=O)c1nc(S(C)(=O)=O)ncc1Cl,73.7*,5.5,4.0,13.6,28.8,-0.1
CCCC#Cc1cnc2c(c1)C(=O)N([C@@H](C)CO)C[C@H](C)[C@@H](CN(C)C(=O)Cc1ccncc1)O2,5.7,5.2,·,·,·,-0.7
COc1ccc(S(=O)(=O)Nc2cccc(-c3ccc4nncn4n3)c2)cc1,63.6*,8.6,17.4,-17.0,30.3,0.8
CCCOC(c1ccccc1)(c1ccc(C(F)(F)F)cc1)C(Oc1nc(C)cc(C)n1)C(=O)O (stereo unspecified),3.1,-1.5,-7.0,60.7*,27.4,-0.1
Cc1cc(C(=O)CN2C(=O)C(=O)N(Cc3ccccc3)C2=O)c(C)n1-c1ccccc1F,8.1,4.2,1.3,16.5,-5.9,-0.2
COc1ccc(/C=N/NC(=O)CCn2cnc(-c3ccccc3)c2-c2ccccc2)cc1,51.4*,-9.9,-10.2,33.3,27.7,0.3
Cc1ccc(-c2csc3ncnc(Sc4nnc(CN5CCCCCC5=O)o4)c23)cc1,·,·,11.4,84.8*,34.7,·
O=C(/C=C/c1ccccc1[N+](=O)[O-])c1ccccc1Br,54.4*,?,-23.4,9.9,-12.4,-0.1
Cc1noc(C)c1NC(=O)Nc1ccc2c(c1)C(=O)N([C@@H](C)CO)C[C@H](C)[C@@H](CN(C)Cc1ccncc1)OCCCC[C@H](C)O2,-21.9,1.9,·,·,·,0.3
CCOC(=O)C1CCN(C(=O)c2ccc(NS(=O)(=O)c3ccc(F)cc3C)cc2)CC1,-1.8,11.0,-3.5,8.6,0.0,25.5*
O=C(Nc1nc2ccc(C(=O)N3CCCCC3)cc2s1)C1CCCCC1,54.4*,-11.1,·,2.4,-4.7,0.2
C[C@H]1CN([C@@H](C)CO)C(=O)c2cc(NS(=O)(=O)c3ccc(F)cc3)ccc2O[C@H]1CN(C)C(=O)NC1CCCCC1,-2.3,-3.9,·,·,·,0.0
COc1ccc(/C=N/NC(=S)Nc2ccccc2[N+](=O)[O-])cc1O,-13.7,37.7,8.7,93.0*,86.3*,0.0
CCN1CCCC(OC(=O)C(c2ccccc2)c2ccccc2)C1 (stereo unspecified),1.5,·,-11.7,-16.4,0.9,0.0
O=C1N[C@@H](c2ccccc2)COCc2cn(nn2)CC[C@H]1Cc1ccc(-c2ccccc2)cc1,·,·,-10.4,·,·,0.0
Cc1ccc(-c2ccc(CCC(=O)O)n2NC(=O)c2ccco2)cc1,·,·,·,77.0*,·,·
N#Cc1cccc(-c2ccc([C@@H]3[C@@H]4CN(S(=O)(=O)c5ccc(-c6ccccc6)cc5)C[C@H]3N4)cc2)c1,74.4*,5.0,8.6,·,·,0.1
CO[C@@H]1CN(C)C(=O)c2cc(NC(C)=O)ccc2OC[C@H](C)N(C(=O)c2ccccc2F)C[C@H]1C,-5.3,18.2,6.9,·,·,0.1
CCCC(C(=O)NCc1ccco1)N(CC1CCCO1)C(=O)CNS(=O)(=O)c1ccc(F)cc1 (stereo unspecified),-6.2,-17.8,-6.5,-4.0,-19.2,-0.1
CC(C)(C)OC(=O)NCCCCCNC(=O)c1[nH]cnc1C(=O)Nc1cc(Br)ccc1F,17.6,17.2,-5.0,76.3*,22.2,0.1
Cc1ccc(Nc2nc(Cl)nc(NC(C)(C)C)n2)cc1,-100.0,-42.2,2.0,-11.6,-36.2,0.1
CCCNC(=O)Cn1cnc2sc(C(=O)N3CCN(Cc4ccc5c(c4)OCO5)CC3)c(C)c2c1=O,0.5,12.2,-9.1,-20.4,15.3,2.7
CC(C)Oc1ccc(CNC(=O)CC(c2ccccc2)c2cc(Cl)ccc2O)cc1 (stereo unspecified),·,?,-9.4,47.3,56.2*,·
[O-][n+]1c(/C=C/c2ccccc2)ccc2ccccc21,38.1,-42.5,-0.4,66.3*,-42.9,0.0
COCCn1c(C)cc(C(=O)Cn2nc(C(=O)O)c3ccccc3c2=O)c1C,-57.8,-83.5,-2.7,69.2*,41.5,0.1
SMILES,EWS-Fli block,LGR2 inh,FN deposit inh,TWEAK-Fn14 inh,TROY signal inh,XiGFP reactiv
CCC(=O)NC[C@H]1[C@@H](c2ccccc2)[C@H](CO)N1C(=O)C1CCC1,-11.7,-3.8,·,·,·,0.0
CC(=O)Nc1ccc(-c2csc(Nc3cc(C)ccn3)n2)cc1,-28.7,-15.5,-0.5,50.3*,30.0,0.1
O=C(Nc1cccc(S(=O)(=O)N2CCOCC2)c1)c1ccc(Cl)nc1,-72.9,-2.9,3.0,11.4,17.9,0.0
Cc1cccc(N2CCN(C(=O)c3cc(S(=O)(=O)N4CCCC4)cn3C)CC2)c1C,65.2*,-11.8,4.6,27.4,17.6,1.0
CCCN(C)C[C@@H]1Oc2cc(C#CCC(C)C)ccc2S(=O)(=O)N([C@@H](C)CO)C[C@@H]1C,18.6,15.4,8.5,·,·,-0.5
O=c1[nH]c(/C=C/c2ccc(Br)cc2)nc2ccccc12,-49.8,-69.4,5.7,-7.2,-27.9,0.1
CC(C)=CCCC(C)N(C=O)C(C)CCC=C(C)C (stereo unspecified),·,·,·,52.7*,50.1*,·
CCOc1ccc(NC(=O)CN2CCN(C(=O)C3CCCO3)CC2)cc1 (stereo unspecified),·,8.4,·,92.8*,-3.9,-0.1
Cc1cccc(N2CCN(C(=O)c3ccncc3)CC2)c1C,·,·,-2.1,24.4,2.3,·
Cc1noc(C)c1S(=O)(=O)Nc1ccc2c(c1)C(=O)N([C@@H](C)CO)C[C@@H](C)[C@@H](CN(C)C(=O)Nc1ccc3c(c1)OCO3)OCCCC[C@@H](C)O2,-1.2,11.5,·,·,·,0.1
Cc1ccccc1CS(=O)(=O)c1cn(CC(=O)N2CCC(C)CC2)c2ccccc12,·,-16.3,-0.3,5.6,-8.4,-0.1
N#Cc1ccc(-c2nc3ccc(Br)cn3c2Cc2cccc(F)c2)cc1,-24.1,-11.9,-3.0,-27.7,-28.1,0.2
OC(c1ccccc1)(c1ccccc1)C1CCN(CCCOc2ccc(C(F)(F)F)cc2)CC1,17.7,107.0*,9.9,·,·,0.1
Cc1noc(C)c1S(=O)(=O)N(C)C[C@H]1Oc2ccc(NC(=O)Nc3ccc4c(c3)OCO4)cc2C(=O)N([C@H](C)CO)C[C@@H]1C,·,·,-10.7,·,·,1.4
Cc1cc(=O)oc2cc(OCC(=O)Nc3nccs3)ccc12,·,-38.9,4.0,38.4,-33.2,0.1
CCN(CC)c1c([N+](=O)[O-])c(=O)n(C)c2ccccc12,-11.4,·,5.6,-4.4,6.8,0.0
Cc1nn(C)cc1NC(=O)C[C@H]1CC[C@H]2[C@@H](COc3ccc(NC(=O)NC(C)C)cc3C(=O)N2C)O1,-11.4,-5.9,2.0,·,·,0.3
CC(C)(C)c1ccc(C(=O)NCCc2ccccc2)cc1,32.8,-21.7,0.2,58.9*,43.2,0.0
CN1CCN(C(=O)C[C@@H]2CC[C@H]3[C@@H](COC[C@H](O)CN3S(=O)(=O)c3cccc(Cl)c3)O2)CC1,5.0,12.9,-13.9,·,·,0.1
